The target in data set [1] is DNA topoisomerase 2-alpha (Homo sapiens) (UniProt P11388). Kind of data set: Inhibition of human topoisomerase 2alpha at 100 uM incubated for 30 mins at 37 degC by agarose-gel electrophoresis based ATP-dependent kDNA decatenation assay. In outline:
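Commercial topoisomerase drug-screening kit, in vitro ATP-dependent assay. kDNA treated with hTopoIIα plus test agent or 100 µM etoposide, 37 °C, 30 min. Run on 1% agarose gel in TAE buffer; decatenated product quantified.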

The target in data set [2] is T1, DNA topoisomerase 1 (Homo sapiens) (UniProt P11387).
T1 sequence (whole entry): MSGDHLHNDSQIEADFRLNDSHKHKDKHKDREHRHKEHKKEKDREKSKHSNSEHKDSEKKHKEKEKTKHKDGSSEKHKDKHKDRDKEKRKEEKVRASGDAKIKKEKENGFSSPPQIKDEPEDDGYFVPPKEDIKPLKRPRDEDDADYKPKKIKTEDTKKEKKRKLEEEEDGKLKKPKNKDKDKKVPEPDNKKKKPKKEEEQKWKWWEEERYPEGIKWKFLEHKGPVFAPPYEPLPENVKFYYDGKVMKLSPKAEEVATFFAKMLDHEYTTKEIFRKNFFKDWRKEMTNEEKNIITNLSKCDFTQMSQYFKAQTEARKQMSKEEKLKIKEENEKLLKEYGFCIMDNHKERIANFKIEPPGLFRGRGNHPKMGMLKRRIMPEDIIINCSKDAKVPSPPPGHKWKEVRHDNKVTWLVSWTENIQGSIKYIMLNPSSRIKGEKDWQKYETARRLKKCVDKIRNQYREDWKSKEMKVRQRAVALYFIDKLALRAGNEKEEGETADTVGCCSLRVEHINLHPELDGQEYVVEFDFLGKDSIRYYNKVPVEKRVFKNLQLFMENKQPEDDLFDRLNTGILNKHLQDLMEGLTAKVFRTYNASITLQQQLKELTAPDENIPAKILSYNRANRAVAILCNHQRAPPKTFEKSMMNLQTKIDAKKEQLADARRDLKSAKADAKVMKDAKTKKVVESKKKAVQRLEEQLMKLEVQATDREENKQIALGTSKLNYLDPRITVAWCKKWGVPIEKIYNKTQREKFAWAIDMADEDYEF
Description: Inhibition of human DNA topoisomerase 1 assessed as effect on relaxation of negatively super colied DNA at 100 uM incubated for 30 mins at 37 degC by agarose-gel electrophoresis. An outline of the steps: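 Negatively supercoiled DNA treated with human topoisomerase I plus test agent or 100 µM camptothecin, 37 °C, 30 min. Relaxation judged on 1% agarose gel electrophoresis in TAE buffer.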

A short description of data set [3]: Cytotoxicity against african green monkey Vero cells after 48 hrs by MTT assay. Format: cell-based. Conditions: chlorocebus sabaeus, read-out: LC50. In outline: (§1)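 HEK-293 (ATCC CRL-1573) or normal monkey kidney Vero (ATCC CCL-81) cells were plated, then exposed to a range of compound concentrations for 48 h. MTT was added, and the formazan was dissolved in detergent solution and read at 570 nm. LC50 is the concentration giving 50% cell death. Data are the mean SD of three separate experiments.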
A general note: Tetrazolium dyes change colour on reduction, which living cells bring about.

A further data set concerns HEK293. Kind of data set: Cytotoxicity against HEK293 cells after 48 hrs by MTT assay. Conditions: Homo sapiens, HEK293, 48 h; read-out: LC50 (the source's name). The format is functional. An outline of the steps:
as §1

Another data set deals with Nucleic Acid. Kind of data set: Induction of DNA intercalation in negatively Escherichia coli super coiled small circular plasmid DNA assessed as retradation of DNA migration at 100 uM incubated for 20 mins at 37 degC by agarose-gel electrophoresis. The format is nucleic-acid assay. In outline: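 250 ng negatively supercoiled small circular plasmid DNA (from E. coli) incubated with test agent or ethidium bromide, 37 °C, 20 min. Products resolved on 1% agarose gel in TAE buffer.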

Activity calls are given as the source filed them. The calls are words filed in the database; no cut-off is given here.

The source of these data is ChEMBL document CHEMBL2331536, “Indenoindolone derivatives as topoisomerase II-inhibiting anticancer agents” (Bioorg Med Chem Lett, 2013).

Chain of DNA topoisomerase 2-alpha (Homo sapiens) (P11388 whole entry): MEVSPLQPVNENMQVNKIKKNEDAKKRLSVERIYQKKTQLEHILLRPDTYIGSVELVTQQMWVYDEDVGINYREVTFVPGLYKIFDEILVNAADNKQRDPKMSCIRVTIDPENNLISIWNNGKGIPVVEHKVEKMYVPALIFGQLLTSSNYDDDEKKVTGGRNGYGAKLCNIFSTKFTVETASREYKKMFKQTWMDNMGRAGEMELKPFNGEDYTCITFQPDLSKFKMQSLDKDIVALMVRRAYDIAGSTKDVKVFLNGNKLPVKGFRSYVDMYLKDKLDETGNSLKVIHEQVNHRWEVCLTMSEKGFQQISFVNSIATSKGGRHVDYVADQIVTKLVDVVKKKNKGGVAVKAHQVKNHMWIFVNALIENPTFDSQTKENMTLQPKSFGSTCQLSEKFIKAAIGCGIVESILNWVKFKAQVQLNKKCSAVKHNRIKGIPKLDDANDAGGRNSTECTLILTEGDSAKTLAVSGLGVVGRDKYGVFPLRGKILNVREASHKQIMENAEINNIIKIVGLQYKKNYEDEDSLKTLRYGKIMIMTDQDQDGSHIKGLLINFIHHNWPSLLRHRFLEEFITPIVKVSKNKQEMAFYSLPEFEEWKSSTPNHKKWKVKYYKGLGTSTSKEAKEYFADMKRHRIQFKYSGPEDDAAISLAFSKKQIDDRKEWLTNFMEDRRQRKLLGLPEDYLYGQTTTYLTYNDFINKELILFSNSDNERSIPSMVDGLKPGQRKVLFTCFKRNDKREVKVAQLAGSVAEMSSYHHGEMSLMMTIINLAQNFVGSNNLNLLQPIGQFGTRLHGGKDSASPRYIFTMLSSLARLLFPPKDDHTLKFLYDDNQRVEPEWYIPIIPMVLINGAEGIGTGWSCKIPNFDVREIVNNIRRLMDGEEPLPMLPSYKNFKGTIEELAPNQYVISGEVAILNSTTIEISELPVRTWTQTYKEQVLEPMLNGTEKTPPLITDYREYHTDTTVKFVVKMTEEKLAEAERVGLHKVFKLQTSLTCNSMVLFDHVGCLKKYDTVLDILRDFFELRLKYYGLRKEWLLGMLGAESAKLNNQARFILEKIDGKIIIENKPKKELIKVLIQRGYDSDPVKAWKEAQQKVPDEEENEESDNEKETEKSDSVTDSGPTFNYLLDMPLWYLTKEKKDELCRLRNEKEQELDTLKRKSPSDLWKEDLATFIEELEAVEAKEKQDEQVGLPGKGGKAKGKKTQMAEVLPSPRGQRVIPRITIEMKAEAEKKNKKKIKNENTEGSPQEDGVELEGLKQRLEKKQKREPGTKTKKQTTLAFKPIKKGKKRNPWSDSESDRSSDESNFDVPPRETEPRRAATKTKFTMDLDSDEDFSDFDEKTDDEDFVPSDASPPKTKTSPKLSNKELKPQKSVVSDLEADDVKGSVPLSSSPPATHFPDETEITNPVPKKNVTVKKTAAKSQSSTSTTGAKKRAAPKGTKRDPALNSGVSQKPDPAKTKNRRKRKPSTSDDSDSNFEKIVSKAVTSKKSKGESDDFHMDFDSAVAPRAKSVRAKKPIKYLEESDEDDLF

Consider `COc1ccc(N/N=C2\c3ccccc3-c3c2c2ccccc2n3C)cc1`, for which the inhibition entry in data set [1] is “Active”.
As to `COc1ccc2c(c1)/C(=N\O)c1c-2n(C)c2ccccc12`, the inhibition entry in data set [2] is “inactive”. Besides, the CC50 at 48 h in data set [3] stood at 60 µM. In addition, the inhibition entry in data set [1] was “Active”. In the data set on HEK293, the CC50 came to 5 µM. The outcome with Nucleic Acid was inactive.
Turning to `Cn1c2c(c3ccccc31)/C(=N/Nc1ccccc1)c1ccccc1-2`, the inhibition entry in data set [1] is “Active”.
For the molecule `NC(=S)N/N=C1\c2ccccc2-c2[nH]c3ccccc3c21`, the inhibition result in data set [2] is “inactive”. In data set [3], the CC50 at 48 h was 50 µM. In data set [1], the inhibition entry was “Active”. For the same molecule, in the data set with HEK293, the CC50 is 7 µM. Further, the outcome in the data set with Nucleic Acid was inactive.
On to `COc1ccc(N/N=C2\c3ccccc3-c3c2c2ccccc2n3Cc2ccccc2)cc1`, for which the inhibition entry in data set [1] was “Active”.
Take `O=C(N/N=C1\c2ccccc2-c2c1c1ccccc1n2Cc1ccccc1)Nc1ccccc1`: in data set [1], the inhibition result is “Active”.
On to `O=c1[nH]cc(F)c(=O)[nH]1` [FLUOROURACIL], for which the CC50 in the data set with HEK293 worked out at 25 µM.
Consider `COc1ccc2c(c1)C(O)c1c-2n(C)c2ccccc12` (centres undefined), for which, in data set [2], the inhibition result is “inactive”. Further, the CC50 at 48 h in data set [3] was determined as 30 µM. Further, the inhibition entry in data set [1] was “Active”. Besides, the CC50 in the data set on HEK293 was found to be 4 µM. Moreover, the outcome in the data set with Nucleic Acid was inactive.
Regarding `Cn1c2c(c3ccccc31)/C(=N/NC(=O)Nc1ccccc1)c1ccccc1-2`, the inhibition entry in data set [1] was “Active”.
In the case of `O/N=C1\c2ccccc2-c2c1c1ccccc1n2Cc1ccccc1`, in data set [1], the inhibition result is “Active”.
As to `Cc1ccc(N/N=C2\c3ccccc3-c3c2c2ccccc2n3C)cc1`, the inhibition entry in data set [1] is “Active”.
In the case of `COc1ccc(N/N=C2/c3cc(OC)c(OC)cc3-c3c2c2ccccc2n3C)cc1`, the inhibition entry in data set [1] is “Active”.
As for `COc1ccc2c(c1)c1c(n2C)-c2ccccc2/C1=N\Nc1ccccc1`, in data set [1], the inhibition entry is “Active”.
For the molecule `CC[n+]1c(-c2ccccc2)c2cc(N)ccc2c2ccc(N)cc21`, the outcome with Nucleic Acid was Active.
Turning to `CN1c2ccccc2C2=C(O)c3ccccc3C21` (centres undefined), the inhibition entry in data set [1] is “Active”.
For `O/N=C1\c2ccccc2-c2[nH]c3ccccc3c21`, the inhibition result in data set [2] is “inactive”. The CC50 at 48 h in data set [3] amounted to 60 µM. The inhibition result in data set [1] is “Active”. Further, the CC50 in the data set with HEK293 was 6 µM. Besides, in the data set with Nucleic Acid, the result was inactive.
For `COc1cc2c(c(OC)c1OC)-c1c(c3ccccc3n1C)C2O` (centres undefined), the inhibition result in data set [2] was “inactive”. In data set [3], the CC50 at 48 h turned out to be 40 µM. Also, in data set [1], the inhibition entry is “Active”. In addition, in the data set on HEK293, the CC50 was 8 µM. The outcome in the data set with Nucleic Acid was inactive.
Regarding `c1ccc(Cn2c3c(c4ccccc42)/C(=N/Nc2ccccc2)c2ccccc2-3)cc1`, the inhibition entry in data set [1] is “Active”.
Turning to `COc1ccc(N/N=C2/c3cc(OC)c(OC)c(OC)c3-c3c2c2ccccc2n3C)cc1`, in data set [1], the inhibition entry was “Active”.
As to `c1ccc(N/N=C2\c3ccccc3-c3[nH]c4ccccc4c32)cc1`, the inhibition result in data set [1] was “Active”.
`COc1cc([C@@H]2c3cc4c(cc3[C@@H](O[C@@H]3O[C@@H]5CO[C@@H](C)O[C@H]5[C@H](O)[C@H]3O)[C@H]3COC(=O)[C@H]23)OCO4)cc(OC)c1O` [ETOPOSIDE]: the CC50 at 48 h in data set [3] worked out at 29 µM. For the same molecule, the CC50 in the data set with HEK293 is 17 µM. The outcome in the data set with Nucleic Acid was inactive.
Take `COc1ccc2c(c1)/C(=N\Nc1ccccc1)c1c-2n(C)c2ccccc12`: the inhibition result in data set [1] was “Active”.
